The source of these data is PubChem BioAssay AID504382 (The Scripps Research Institute Molecular Screening Center, 2011).

Screen size: about 2,500 compounds; about 460 (18%) were called active.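 How the source made its calls: active means mean activation above a cutoff of low control average plus 3 SD from the earlier screen (cut at about 12% in these data); inactive means the rest.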 A selection follows.

The nature of this experiment: IANBD-channel fluorescence artefacts in buffer – biochemical, artefact control for cardiac RTF calcium sensitizer project, confirmation (AID 504382). As to conditions: IANBD fluorescence interference counterscreen, EC20 Ca2+, at 7.2 µM, hits give high values, scaled: EC20 calcium 0, EC100 calcium 100. Put shortly: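 Doses – one dose of 7.2 µM, 0.7% DMSO · Buffer or medium – MOPS/KCl/MgCl2/EGTA/NTA/DTT buffer, pH 7.2 · Probe or stimulus – Ca2+ fixed at EC20, 0.472 mM · Measured by – fluorescence intensity, excitation 480 nm, emission 540 nm · Read-out – fluorescence interference versus control range · Timing – 15 min compound exposure at 25 °C · Replication – triplicate wells per compound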
(In general: A counterscreen serves to expose hits that act by an unwanted route or on another target.)
As to `CCN(CC)c1ccc(NC(=S)Nc2ccc(F)cc2)cc1`, the fluorescence artifact activation is 0.1% (inactive). With `COc1ccc(-c2noc(CCC(=O)NCCc3ccccc3)n2)cc1` the figure was 0.2% (inactive).

In the case of `CC(=O)Nc1ccc2nc3c(=O)n(C)c(=O)n(C)c3nc2c1`, the fluorescence artifact activation was 1.77% (inactive). Turning to `Cc1cc(=O)oc(C)c1C(=O)Nc1ccc2ncccc2c1`, the fluorescence artifact activation was 0.24% (inactive). With `O=C(COc1ccccc1Cl)N1CCN(c2ccccn2)CC1` the figure was 0.24% (inactive); with `COC(=O)N1CCN(S(=O)(=O)c2ccc(F)cc2)CC1`, -0.07% (inactive); with `Cc1cccc(CSc2ccc(-c3ccco3)nn2)c1`, 0.5% (inactive). Regarding `COC1=CC2(O)CCCC2=CC1=O` (stereo not drawn), the fluorescence artifact activation was 0.15% (inactive). As for `CCC(CC)NC(=O)Nc1ccccc1C`, the fluorescence artifact activation was 0.09% (inactive). As to `CCOc1ccc(NC(=O)COC(=O)CCN2C(=O)C3CC=CCC3C2=O)cc1OCC` (stereo not drawn), the fluorescence artifact activation is 0.5% (inactive). As for `COC(=O)[C@@H]1C[C@@]2(O)[C@H](O)[C@H](O)[C@H](O)C[C@H]2N1C/C=C/c1ccccc1`, the fluorescence artifact activation is 2.09% (inactive). As to `O=C(O)c1cc(Cl)ccc1-c1ccc(/C=C/c2cc(C(F)(F)F)[nH]c(=O)n2)o1`, the fluorescence artifact activation is 21.8% (active). In the case of `Cc1ccc(C)c(S(=O)(=O)N2CCCC2CNC(=O)C(=O)NC2CC2)c1` (stereo not drawn), the fluorescence artifact activation was 0.11% (inactive).

For the compound `CN(Cc1ccccc1)C(=O)c1cccc(N2C(=O)NC3CC2(C)Oc2ccccc23)c1` (stereo not drawn), the fluorescence artifact activation is 14.2% (active). On to `COc1ccc(/C=C2/SC(c3ccc(C)cc3)=NC2=O)cc1OC`, for which the fluorescence artifact activation was 6.74% (inactive). Turning to `CCOc1cccc2c1OC1(C)CC2NC(=O)N1c1cccc(C(=O)NCc2ccccn2)c1` (stereo not drawn), the fluorescence artifact activation is 0.6% (inactive). Take `CN(C)CCN(C)Cc1c2ccccc2c(CN(C)CCN(C)C)c2ccccc12`: the fluorescence artifact activation is 8.32% (inactive). Turning to `CC(C)(Cc1cccc(CC(C)(C)C(=O)O)c1)C(=O)O`, the fluorescence artifact activation is 0.07% (inactive). As for `COc1ccc(CN2CNc3c(c(=O)n(C)c(=O)n3C)C2)cc1`, the fluorescence artifact activation was 6.35% (inactive). Consider `COCCNC(=O)C(c1ccc(C)o1)N(Cc1ccc(F)cc1)C(=O)Cn1nnc2ccccc21` (stereo not drawn), for which the fluorescence artifact activation was 0.43% (inactive). With `COC1C/C(=N\O)C2OC(c3ccccc3)OCC2O1` (stereo not drawn) the figure was 0.43% (inactive); with `O=S(=O)(/N=C(/Nc1nc2ccccc2s1)c1ccccc1)c1ccc(F)cc1`, 0.13% (inactive). `Cc1ccc(NC2OC(C(O)CO)C(O)C2O)cc1[N+](=O)[O-]` (stereo not drawn): the fluorescence artifact activation is 5.79% (inactive). With `COc1ccc(Sc2ccc(-c3nc4cnccn4c3NC3CCCCC3)cc2OC)cc1` the figure was 0.04% (inactive). For the compound `CS(=O)(=O)N(CC(=O)N/N=C/c1ccco1)c1ccccc1Br`, the fluorescence artifact activation is 48.6% (active). `COc1ccc(N2C(=O)C3C(C2=O)C(C(=O)c2ccc(Cl)cc2)N2CCCC32)cc1` (stereo not drawn): the fluorescence artifact activation is 2.56% (inactive). For `CCOCCCn1c(=NC(=O)c2cccs2)c(C#N)cc2c(=O)n3cccc(C)c3nc21`, the fluorescence artifact activation is 1.11% (inactive).

In the case of `Cc1c(C)[n+](=O)c(-c2ccc(Br)cc2)c(C)n1[O-]`, the fluorescence artifact activation was 412% (active). Take `C=CCN1C(=O)c2ccccc2NC1c1cc(Br)cs1` (stereo not drawn): the fluorescence artifact activation is 7.88% (inactive). For `O=C(COC(=O)C1(c2ccc(F)cc2)CCCC1)N1CCN(C(=O)c2ccco2)CC1` the value was 0% (inactive); for `Brc1ccc(C2=CC(c3ccco3)n3ncnc3N2)cc1` (stereo not drawn), 0.04% (inactive); for `C=CCOc1ccc(C2C(C(=O)c3cccs3)=C(O)C(=O)N2c2nnc(C)s2)cc1` (stereo not drawn), 0.1% (inactive).

With `Cc1ccc(-c2nc(NC(=O)CSc3cc(C)c4ccccc4n3)ns2)cc1`, the fluorescence artifact activation was 0.03% (inactive). As for `O=C(Nc1cc2c3c(c1)CC(=O)N3CCC2)C1CC1`, the fluorescence artifact activation is 0.03% (inactive).

Take `COCCN(C(=O)CN1CCCc2ccccc21)c1c(N)n(Cc2ccccc2)c(=O)[nH]c1=O`: the fluorescence artifact activation was 3.59% (inactive). With `O=C(COC(=O)c1ccc(O)cc1)Nc1ccc2c(c1)OCCO2`, the fluorescence artifact activation was 13.1% (active).

For the compound `CCOc1cc(C2C(C#N)=C(N)OC(C)=C2C(C)=O)cc(Br)c1O` (stereo not drawn), the fluorescence artifact activation was 37.6% (active). As for `CCN1CCc2c(sc(NC(=O)c3ccc(S(=O)(=O)N(C)c4ccccc4)cc3)c2C(=O)NC)C1`, the fluorescence artifact activation is 0.31% (inactive).

With `CC1=NN(c2ccc(Br)cc2)C(=O)/C1=C/c1ccc(-c2ccccc2C(=O)O)o1`, the fluorescence artifact activation was 0.09% (inactive). With `CC1CC(C)CN(S(=O)(=O)N2CCCC(C(=O)NC3CCCCC3)C2)C1` (stereo not drawn), the fluorescence artifact activation is 78.2% (active).

Regarding `Cn1nccc1NC(=O)Nc1cccc(Cl)c1Cl`, the fluorescence artifact activation is 13.5% (active). For `O=C(C1=C(O)C(=O)N(c2nccs2)C1c1ccccc1)c1cc2ccccc2o1` (stereo not drawn) the value was -0.02% (inactive). With `COCCNC(=O)[C@H]1C[C@@H]1[C@H](NP(=O)(c1ccccc1)c1ccccc1)c1ccccc1` the figure was 1400% (active). With `Cc1ccc(C2C(C(=O)c3cccs3)=C(O)C(=O)N2c2nnc(C)s2)cc1` (stereo not drawn), the fluorescence artifact activation was 17.5% (active). On to `CN(C)C(CNC(=O)c1cccc(S(=O)(=O)N(C)C)c1)c1ccccc1` (stereo not drawn), for which the fluorescence artifact activation was 4.02% (inactive). With `COCCN=c1scc(-c2cc(OC)c(OC)c(OC)c2)n1/N=C/c1c(C)[nH]c2ccccc12` the figure was 21.1% (active). Turning to `Oc1[nH]c2ccc(Br)cc2c1N=Nc1ccc(F)cc1`, the fluorescence artifact activation is 5.56% (inactive).

`COc1ccc(N2CCN(S(=O)(=O)Cc3ccccc3)CC2)cc1`: the fluorescence artifact activation was 0.08% (inactive). With `CCc1ccc(Nc2n[n+](-c3ccccc3)c(-c3ccc(N(CC)CC)cc3)s2)cc1`, the fluorescence artifact activation was -0.01% (inactive). In the case of `CN(Cc1ccccc1)C(=O)c1ccc(NC(=O)Cc2ccc(NC(=O)C3CCCN(S(=O)(=O)c4cccc([N+](=O)[O-])c4)C3)cc2)cc1` (stereo not drawn), the fluorescence artifact activation is 0.65% (inactive). On to `COc1ccc2[nH]c(C(=O)N3CCC(Cc4ccccc4)CC3)cc2c1`, for which the fluorescence artifact activation is 0.13% (inactive). In the case of `COc1ccc(OC)c(NC(=O)NCCc2cccc(Cl)c2)c1`, the fluorescence artifact activation is 0.03% (inactive). As to `O=C(CN1CCN(c2ccccc2)CC1)Nc1cccc(C(F)(F)F)c1`, the fluorescence artifact activation is 0.02% (inactive). Turning to `CCOc1ccc2ccccc2c1CNCCN1CCOCC1`, the fluorescence artifact activation is 9.02% (inactive).

For the compound `COCCN(C(=S)Nc1cccc(OC)c1)C1CCN(C(C)=O)CC1`, the fluorescence artifact activation was 0.16% (inactive).

On to `CC(OC(=O)c1c2c(nc3ccccc13)/C(=C\c1ccc3c(c1)OCO3)CCC2)C(=O)Nc1ccc(S(N)(=O)=O)cc1` (stereo not drawn), for which the fluorescence artifact activation was 0.03% (inactive). In the case of `COc1cc2c(cc1OC)-c1cc3ccc4c(c3c[n+]1CC2)OCO4`, the fluorescence artifact activation was 0.19% (inactive). For `CC(C(=O)c1ccc(Br)cc1)[n+]1cccc2ccccc21` (stereo not drawn), the fluorescence artifact activation was 11.8% (active). In the case of `CCCc1ccc(OCc2ccc(C(=O)NN)o2)c(OC)c1`, the fluorescence artifact activation was -0.08% (inactive).

For `O=[N+]([O-])c1ccc(N(c2ccccc2)c2ccccc2)cc1`, the fluorescence artifact activation is 2.48% (inactive). Turning to `CCN1CCN(Cc2c(O)ccc3c2O/C(=C\C=C\c2ccccc2)C3=O)CC1`, the fluorescence artifact activation was 20.6% (active).

`Cc1ccc(C)c(NC(=O)CCN2CCOCC2)c1`: the fluorescence artifact activation was -0.02% (inactive). With `COc1ccc(N=Nc2nc3cc(Br)c(Br)cc3n2C)c(OC)c1`, the fluorescence artifact activation was 765% (active). In the case of `CCNc1cccc2c1C(=O)N(C)C2=O`, the fluorescence artifact activation was 0.15% (inactive). On to `Cn1cc(/C=C2\SC(=S)N(NC(=O)c3ccccc3Cl)C2=O)c2ccccc21`, for which the fluorescence artifact activation was 6.42% (inactive). For `COCCCN1C(=O)/C(=C/c2ccc(CNS(=O)(=O)c3ccccc3)o2)C(C(=O)OC)=C1C` the value was 0.04% (inactive); for `COc1ccccc1NS(=O)(=O)c1cc([N+](=O)[O-])ccc1N/N=C/c1c(C)[nH]c2ccccc12`, 4.83% (inactive). For `CN1CCN(/N=C/c2ccc(OCc3ccccc3)cc2)CC1`, the fluorescence artifact activation was 107% (active). With `O=C(Cn1cnc2ccccc2c1=O)c1ccc(Br)cc1`, the fluorescence artifact activation is 102% (active).

For the compound `CCOc1ccc(C2C(C#N)=C(N)SC(N)=C2C#N)c(OCC)c1`, the fluorescence artifact activation was 0.05% (inactive). For the compound `Cn1nc(C(F)(F)F)c(-c2ccc(Br)cc2)c1NC(=O)c1ccco1`, the fluorescence artifact activation was 0.14% (inactive).

As to `C=CCn1c(=O)[nH]c2nc3cc(N=CN(C)C)c(C)cc3nc2c1=O`, the fluorescence artifact activation is 16.2% (active). Regarding `COc1ccc2[nH]c3c(c2c1)CCNC3c1ccc([N+](=O)[O-])o1` (stereo not drawn), the fluorescence artifact activation was -0.02% (inactive). For the compound `COc1ccc(N=Cc2cc3c(cc2O)OC(N)=C(C#N)C3c2ccccc2)cc1` (stereo not drawn), the fluorescence artifact activation is 32.9% (active). As for `N#C/C(=C(/O)COC(=O)c1ccccc1O)c1nc2ccccc2s1`, the fluorescence artifact activation is 0.47% (inactive). Turning to `COc1ccc(NC(=O)NS(=O)(=O)c2ccc(C)cc2)cn1`, the fluorescence artifact activation was 0.39% (inactive). With `COc1cc2c3nnc(-c4ccc(F)cc4)c-3cn(Cc3ccc(C)cc3)c2cc1OC` the figure was 0.37% (inactive); with `CCN(CC)c1nc2ccccc2nc1C(C#N)C(=O)NCCc1ccccc1` (stereo not drawn), 164% (active).

Regarding `COc1ccc(OC)c(S(=O)(=O)N2CCC(C(=O)NCc3ccccn3)CC2)c1`, the fluorescence artifact activation was 1.09% (inactive). As to `COCCNC(=O)CSc1nc(N)c(NC(=O)c2ccccc2F)c(=O)[nH]1`, the fluorescence artifact activation was 1.87% (inactive).

As to `CCOC(=O)CN1C(=O)S/C(=C/C=C/c2ccc(N(C)C)cc2)C1=O`, the fluorescence artifact activation is -0.03% (inactive). With `Cc1ccc(OCc2ccc(C(=O)O)o2)cc1C` the figure was -0.09% (inactive); with `CN(C)c1ccc(/C=C/C(=O)c2ccccc2O)cc1`, 0% (inactive); with `Cc1ccccc1N(CC(N)=O)S(C)(=O)=O`, -0.02% (inactive). In the case of `C[C@H](CO)N1C[C@H](C)[C@@H](CN(C)Cc2ccncc2)Oc2c(NC(=O)c3ccncc3)cccc2C1=O`, the fluorescence artifact activation was 1.32% (inactive).

For `CCOc1ccc(C(=O)NCC(=O)Nc2ncccc2C)cc1OCC`, the fluorescence artifact activation is 1.27% (inactive). With `CCN(CC(=O)Nc1ccccc1C(=O)NC1CC1)Cc1cccs1` the figure was 25.6% (active); with `Cc1ccc(S(=O)(=O)c2cc(C#N)c(=O)[nH]c2N)cc1`, 6.68% (inactive).
